Columns and labels:
Type in all cases: toxicity, cell-based
[1] = system: U2OS; assay: Incucyte cell viability with U2OS; conditions: human, 10 µM, compound concentration 10 uM; further: filed as whole numbers so only -1 and 0 and 1 occur
[2] = system: HEK-293T; assay: Incucyte cell viability with HEK293T; conditions: human, 10 µM, compound concentration 10 uM; further: filed as whole numbers so only -1 and 0 and 1 occur
[3] = system: Fibroblast; assay: Multiplex assay against human fibroblast
Method in brief: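 Compound was added to live cells that had been stained at seeding with Hoechst33342, BioTracker Green Microtubule Cytoskeleton Dye, MitoTracker Red and Annexin V Alexa Fluor 680, and imaging followed on a CQ1 microscope at 37°C and 5% CO2. CellPathfinder machine-learning gating divided cells into Hoechst high-intensity objects or normal cells, normal cells into healthy, pyknosed or fragmented nuclei, and pyknosed cells into mitotic or apoptotic. Tubulin, mitochondrial-mass and membrane-permeability phenotypes are per cents of healthy-nucleus cells.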

[4] = system: Fibroblast; assay: Incucyte cell viability with human fibroblast; conditions: 10 µM, compound concentration 10 uM; further: filed as whole numbers so only -1 and 0 and 1 occur
[5] = 6 h, replicate number 1, timepoint 6 hours
[6] = 12 h, replicate number 1, timepoint 12 hours
[7] = 18 h, replicate number 1, timepoint 18 hours
[8] = 24 h, replicate number 1, timepoint 24 hours
[9] = 12 h, 1 µM, compound concentration 1 uM, replicate 1
[10] = 12 h, 1 µM, compound concentration 1 uM, replicate 2
[11] = 12 h, 10 µM, compound concentration 10 uM, replicate 1
[12] = 12 h, 10 µM, compound concentration 10 uM, replicate 2
[13] = 24 h, 1 µM, compound concentration 1 uM, replicate 1
[14] = 24 h, 1 µM, compound concentration 1 uM, replicate 2
[15] = 24 h, 10 µM, compound concentration 10 uM, replicate 1
[16] = 24 h, 10 µM, compound concentration 10 uM, replicate 2

SMILES: COc1cc2c(Nc3ccc(NC(=O)c4ccccc4)cc3)ncnc2cc1OCCCN1CCOCC1
- Growth Rate ([1]; 0 h, replicate number 1, timepoint 0 hours): 1
- Growth Rate [1, 5]: 1
- Growth Rate [1, 6]: 0
- Growth Rate [1, 7]: 0
- Growth Rate ([1]; 18 h, replicate number 2, timepoint 18 hours): 1
- Growth Rate [1, 8]: 0
- Growth Rate ([1]; 24 h, replicate number 2, timepoint 24 hours): 1
- Growth Rate [2, 5]: 0
- Growth Rate [2, 6]: 0
- Growth Rate [2, 7]: 0
- Growth Rate [2, 8]: 0
- Population Apoptotic (%) [3, 9]: 55%
- Population Fragmented Nuclei (%) [3, 9]: 25%
- Population Healthy Nuclei (%) [3, 9]: 53%
- Population Hoechst High Intensity Objects (%) [3, 9]: 35%
- Population Membrane Permeable-Phenotype (%) [3, 9]: 9%
- Population Mitochondria Different-Phenotype (%) [3, 9]: 10%
- Population Mitotic Cells (%) [3, 9]: 44%
- Population Normal (%) [3, 9]: 64%
- Population Pyknosed Nuclei (%) [3, 9]: 20%
- Population Tubulin-Different-Phenotype (%) [3, 9]: 41%
- Total Cell Count [3, 9]: 470
- Population Apoptotic (%) [3, 10]: 33%
- Population Fragmented Nuclei (%) [3, 10]: 44%
- Population Healthy Nuclei (%) [3, 10]: 46%
- Population Hoechst High Intensity Objects (%) [3, 10]: 30%
- Population Membrane Permeable-Phenotype (%) [3, 10]: 22%
- Population Mitochondria Different-Phenotype (%) [3, 10]: 12%
- Population Mitotic Cells (%) [3, 10]: 66%
- Population Normal (%) [3, 10]: 69%
- Population Pyknosed Nuclei (%) [3, 10]: 8%
- Population Tubulin-Different-Phenotype (%) [3, 10]: 64%
- Total Cell Count [3, 10]: 97
- Population Apoptotic (%) [3, 11]: 82%
- Population Fragmented Nuclei (%) [3, 11]: 39%
- Population Healthy Nuclei (%) [3, 11]: 49%
- Population Hoechst High Intensity Objects (%) [3, 11]: 19%
- Population Membrane Permeable-Phenotype (%) [3, 11]: 9%
- Population Mitochondria Different-Phenotype (%) [3, 11]: 5%
- Population Mitotic Cells (%) [3, 11]: 17%
- Population Normal (%) [3, 11]: 80%
- Population Pyknosed Nuclei (%) [3, 11]: 11%
- Population Tubulin-Different-Phenotype (%) [3, 11]: 4%
- Total Cell Count [3, 11]: 250
- Population Apoptotic (%) [3, 12]: 0%
- Population Fragmented Nuclei (%) [3, 12]: 70%
- Population Healthy Nuclei (%) [3, 12]: 27%
- Population Hoechst High Intensity Objects (%) [3, 12]: 41%
- Population Membrane Permeable-Phenotype (%) [3, 12]: 0%
- Population Mitochondria Different-Phenotype (%) [3, 12]: 7%
- Population Mitotic Cells (%) [3, 12]: 100%
- Population Normal (%) [3, 12]: 58%
- Population Pyknosed Nuclei (%) [3, 12]: 2%
- Population Tubulin-Different-Phenotype (%) [3, 12]: 7%
- Total Cell Count [3, 12]: 82
- Population Apoptotic (%) [3, 13]: 61%
- Population Fragmented Nuclei (%) [3, 13]: 26%
- Population Healthy Nuclei (%) [3, 13]: 47%
- Population Hoechst High Intensity Objects (%) [3, 13]: 46%
- Population Membrane Permeable-Phenotype (%) [3, 13]: 14%
- Population Mitochondria Different-Phenotype (%) [3, 13]: 17%
- Population Mitotic Cells (%) [3, 13]: 38%
- Population Normal (%) [3, 13]: 53%
- Population Pyknosed Nuclei (%) [3, 13]: 26%
- Population Tubulin-Different-Phenotype (%) [3, 13]: 59%
- Total Cell Count [3, 13]: 391
- Population Apoptotic (%) [3, 14]: 58%
- Population Fragmented Nuclei (%) [3, 14]: 34%
- Population Healthy Nuclei (%) [3, 14]: 42%
- Population Hoechst High Intensity Objects (%) [3, 14]: 41%
- Population Membrane Permeable-Phenotype (%) [3, 14]: 23%
- Population Mitochondria Different-Phenotype (%) [3, 14]: 33%
- Population Mitotic Cells (%) [3, 14]: 41%
- Population Normal (%) [3, 14]: 58%
- Population Pyknosed Nuclei (%) [3, 14]: 24%
- Population Tubulin-Different-Phenotype (%) [3, 14]: 52%
- Total Cell Count [3, 14]: 85
- Population Apoptotic (%) [3, 15]: 76%
- Population Fragmented Nuclei (%) [3, 15]: 31%
- Population Healthy Nuclei (%) [3, 15]: 55%
- Population Hoechst High Intensity Objects (%) [3, 15]: 22%
- Population Membrane Permeable-Phenotype (%) [3, 15]: 6%
- Population Mitochondria Different-Phenotype (%) [3, 15]: 3%
- Population Mitotic Cells (%) [3, 15]: 24%
- Population Normal (%) [3, 15]: 77%
- Population Pyknosed Nuclei (%) [3, 15]: 13%
- Population Tubulin-Different-Phenotype (%) [3, 15]: 5%
- Total Cell Count [3, 15]: 248
- Population Apoptotic (%) [3, 16]: 66%
- Population Fragmented Nuclei (%) [3, 16]: 69%
- Population Healthy Nuclei (%) [3, 16]: 25%
- Population Hoechst High Intensity Objects (%) [3, 16]: 32%
- Population Membrane Permeable-Phenotype (%) [3, 16]: 15%
- Population Mitochondria Different-Phenotype (%) [3, 16]: 7%
- Population Mitotic Cells (%) [3, 16]: 33%
- Population Normal (%) [3, 16]: 67%
- Population Pyknosed Nuclei (%) [3, 16]: 5%
- Population Tubulin-Different-Phenotype (%) [3, 16]: 15%
- Total Cell Count [3, 16]: 77
- Growth Rate ([4]; 0 h, replicate number 2, timepoint 0 hours): 1
- Growth Rate [4, 5]: 0
- Growth Rate [4, 6]: 0
- Growth Rate [4, 7]: 0
- Growth Rate [4, 8]: 0

— ChEMBL document CHEMBL4689842, “EUbOPEN Chemogenomics Library wave 1” (2021)
